# What was measured:
# Assay type in all cases: functional
# SNB-19 = experiment: Growth inhibition of human SNB19 cells assessed as cell growth at 10^-5 M after 48 hrs by sulforhodamine B assay; details: SNB-19, 48 h, read-out: Activity
# MCF7 = experiment: Growth inhibition of human MCF7 cells at 10 uM after 48 hrs by sulforhodamine B assay; details: MCF7, 48 h, read-out: GI
# Method in brief: (§1)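 Single-dose screen at 10 µM across the NCI 60 panel. Cells in RPMI 1640 with 5% FBS and 2 mM L-glutamine, plated at 5000–40,000/well and preincubated 24 h at 37 °C, 5% CO2. Drug in DMSO, 48 h exposure. Fixed with TCA, stained with SRB, A515 read. Percent growth is taken relative to untreated control, and inhibition is 100 minus growth.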
# IGROV-1 = experiment: Growth inhibition of human IGROV1 cells at 10 uM after 48 hrs by sulforhodamine B assay; details: IGROV-1, 48 h, read-out: GI; method in brief: as §1
# BT-549 = experiment: Growth inhibition of human BT549 cells at 10 uM after 48 hrs by sulforhodamine B assay; details: BT-549, 48 h, read-out: GI
# Method in brief: (§2)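 Single-dose NCI-60 prescreen at 10 µM for 48 h at 37 °C and 5% CO2, using cells grown in RPMI 1640 with 5% FBS and 2 mM glutamine. Protein was measured by SRB after TCA fixation: 10% final for adherent lines, 16% for suspension lines. Absorbance was read at 515 nm. Percent growth inhibition was obtained by subtracting percent growth from 100.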
# OVCAR-8 = experiment: Growth inhibition of human OVCAR8 cells at 10 uM after 48 hrs by sulforhodamine B assay; details: OVCAR-8, 48 h, read-out: GI; method in brief: as §1
# DU-145 = experiment: Growth inhibition of human DU145 cells at 10 uM after 48 hrs by sulforhodamine B assay; details: DU-145, 48 h, read-out: GI; method in brief: as §2
# UACC-257 = experiment: Growth inhibition of human UACC257 cells at 10 uM after 48 hrs by sulforhodamine B assay; details: UACC-257, 48 h, read-out: GI; method in brief: as §1
# Malme-3M = experiment: Growth inhibition of human MALME-3M cells at 10 uM after 48 hrs by sulforhodamine B assay; details: read-out: GI; method in brief: as §1
# A549 = experiment: Growth inhibition of human A549/ATCC cells at 10 uM after 48 hrs by sulforhodamine B assay; details: A549, 48 h, read-out: GI; method in brief: as §2
# [1] = Growth inhibition of human Hs 578T cells at 10 uM after 48 hrs by sulforhodamine B assay; details: read-out: GI
# Method in brief: (§3)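 NCI-60 one-dose primary screen at a single 10 µM concentration. Cells in RPMI 1640 with 5% FBS, preincubated 24 h at 37 °C, 5% CO2. Drug exposure 48 h, then TCA fixation, SRB staining and absorbance at 515 nm. Percent growth calculated against time-zero and untreated control wells, then converted to percent growth inhibition.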
# SF-268 = experiment: Growth inhibition of human SF268 cells at 10 uM after 48 hrs by sulforhodamine B assay; details: SF-268, 48 h, read-out: GI; method in brief: as §1
# K562 [2] = experiment: Growth inhibition of human K562 cells assessed as cell growth at 10^-7 M after 48 hrs by sulforhodamine B assay; details: K562, 48 h, read-out: Activity
# SK-MEL-5 = experiment: Growth inhibition of human SK-MEL-5 cells at 10 uM after 48 hrs by sulforhodamine B assay; details: SK-MEL-5, 48 h, read-out: GI; method in brief: as §1
# SK-MEL-28 = experiment: Growth inhibition of human SK-MEL-28 cells at 10 uM after 48 hrs by sulforhodamine B assay; details: SK-MEL-28, 48 h, read-out: GI; method in brief: as §1
# [3] = Growth inhibition of human EKVX cells at 10 uM after 48 hrs by sulforhodamine B assay; details: read-out: GI; method in brief: as §3
# UACC-62 = experiment: Growth inhibition of human UACC62 cells at 10 uM after 48 hrs by sulforhodamine B assay; details: UACC-62, 48 h, read-out: GI; method in brief: as §1
# ACHN = experiment: Growth inhibition of human ACHN cells assessed as cell growth at 10^-6 M after 48 hrs by sulforhodamine B assay; details: read-out: Activity
# Method in brief: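 Five-dose NCI-60 run (0.01, 0.1, 1, 10 and 100 µM, as 10-fold dilutions from a DMSO stock made at 400× the top final level). Cells were grown in RPMI 1640 with 5% FBS and 2 mM glutamine and plated for 24 h. They were then exposed for 48 h at 37 °C and 5% CO2. TCA fixation was followed by SRB staining with A515 read-out. Percent growth was taken relative to time-zero and control plates.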
# [4] = Growth inhibition of human HCC2998 cells at 10 uM after 48 hrs by sulforhodamine B assay; details: HCC 2998, 48 h, read-out: GI; method in brief: as §3
# A498 = experiment: Growth inhibition of human A498 cells at 10 uM after 48 hrs by sulforhodamine B assay; details: A498, 48 h, read-out: GI; method in brief: as §2
# K562 [5] = experiment: Growth inhibition of human K562 cells at 10 uM after 48 hrs by sulforhodamine B assay; details: K562, 48 h, read-out: GI; method in brief: as §1
# T47D = experiment: Growth inhibition of human T47D cells assessed as cell growth at 10^-4 M after 48 hrs by sulforhodamine B assay; details: read-out: Activity
# PC-3 = experiment: Growth inhibition of human PC3 cells at 10 uM after 48 hrs by sulforhodamine B assay; details: PC-3, 48 h, read-out: GI; method in brief: as §1
# U-251 = experiment: Growth inhibition of human U251 cells at 10 uM after 48 hrs by sulforhodamine B assay; details: U-251, 48 h, read-out: GI; method in brief: as §1
# MDA-MB-231 = experiment: Growth inhibition of human MDA-MB-231 cells at 10 uM after 48 hrs by sulforhodamine B assay; details: MDA-MB-231, 48 h, read-out: GI; method in brief: as §1
# TK-10 = experiment: Growth inhibition of human TK10 cells at 10 uM after 48 hrs by sulforhodamine B assay; details: TK-10, 48 h, read-out: GI; method in brief: as §1
# LOX IMVI = experiment: Growth inhibition of human LOXIMVI cells at 10 uM after 48 hrs by sulforhodamine B assay; details: read-out: GI; method in brief: as §1
# HOP-62 = experiment: Growth inhibition of human HOP62 cells at 10 uM after 48 hrs by sulforhodamine B assay; details: HOP-62, 48 h, read-out: GI; method in brief: as §3
# SF-295 = experiment: Growth inhibition of human SF295 cells at 10 uM after 48 hrs by sulforhodamine B assay; details: SF-295, 48 h, read-out: GI; method in brief: as §1
# MDA-MB-468 = experiment: Growth inhibition of human MDA-MB-468 cells at 10 uM after 48 hrs by sulforhodamine B assay; details: MDA-MB-468, 48 h, read-out: GI; method in brief: as §1
# RXF 393 = experiment: Growth inhibition of human RXF393 cells at 10 uM after 48 hrs by sulforhodamine B assay; details: RXF 393, 48 h, read-out: GI; method in brief: as §1
SMILES,growth at 10 µM (SNB-19) [%],inhibition of growth at 10 µM (MCF7) [%],inhibition of growth at 10 µM (IGROV-1) [%],inhibition of growth at 10 µM (BT-549) [%],inhibition of growth at 10 µM (OVCAR-8) [%],inhibition of growth at 10 µM (DU-145) [%],inhibition of growth at 10 µM (UACC-257) [%],inhibition of growth at 10 µM (Malme-3M) [%],inhibition of growth at 10 µM (A549) [%],inhibition of growth at 10 µM [1] [%],inhibition of growth at 10 µM (SF-268) [%],growth at 0.1 µM (K562 [2]) [%],inhibition of growth at 10 µM (SK-MEL-5) [%],inhibition of growth at 10 µM (SK-MEL-28) [%],inhibition of growth at 10 µM [3] [%],inhibition of growth at 10 µM (UACC-62) [%],growth at 1 µM (ACHN) [%],inhibition of growth at 10 µM [4] [%],inhibition of growth at 10 µM (A498) [%],inhibition of growth at 10 µM (K562 [5]) [%],other results
O=S(=O)(Nc1ccc(Cl)cc1)c1ccc2nc(-c3ccccc3)c(-c3ccccc3)nc2c1,17,47.7,20.8,77.8,34.8,24.4,17.9,6.64,41.9,37.5,14.1,98,74,14.6,57.8,30.6,96,37.9,44.3,55.6,growth at 100 µM (T47D): 37%; inhibition of growth at 10 µM (PC-3): 60%; inhibition of growth at 10 µM (U-251): 39.5%; inhibition of growth at 10 µM (MDA-MB-231): 54.3%; inhibition of growth at 10 µM (TK-10): 2.84%; inhibition of growth at 10 µM (LOX IMVI): 38.4%; inhibition of growth at 10 µM (HOP-62): 12.8%; inhibition of growth at 10 µM (SF-295): 40.7%; inhibition of growth at 10 µM (MDA-MB-468): 76.8%; inhibition of growth at 10 µM (RXF 393): 98.8%
O=S(=O)(Nc1ccccn1)c1ccc2nc(-c3ccccc3)c(-c3ccccc3)nc2c1,17,65.9,31.8,80.2,52.8,37.4,42.5,32.9,54.7,76.3,27.6,99,-6.25,30.3,80.8,41.1,94,60.6,70.2,64.4,growth at 100 µM (T47D): -1%; inhibition of growth at 10 µM (PC-3): 72.2%; inhibition of growth at 10 µM (U-251): 56.5%; inhibition of growth at 10 µM (MDA-MB-231): 80.1%; inhibition of growth at 10 µM (TK-10): 30.2%; inhibition of growth at 10 µM (LOX IMVI): 63.3%; inhibition of growth at 10 µM (HOP-62): 22.8%; inhibition of growth at 10 µM (SF-295): 76.8%; inhibition of growth at 10 µM (MDA-MB-468): -4.67%; inhibition of growth at 10 µM (RXF 393): -40.4%

# Reference: ChEMBL document CHEMBL2407075, “Sulphonamido-quinoxalines: search for anticancer agent” (Eur J Med Chem, 2013)
